Experimental data reported in ChEMBL document CHEMBL1152124, “Piperidine variations in search for non-imidazole histamine H(3) receptor ligands” (Bioorg Med Chem, 2008).

How the values were obtained:
Histamine H3 receptor [1] = target: T1, Histamine H3 receptor (Homo sapiens, UniProt Q9Y5N1); test: Displacement of [125I]iodoproxyfan from human recombinant histamine H3 receptor expressed in CHO-K1 cells; format: cell-based
Method in brief: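 Stably transfected CHO-K1 cells washed and harvested in PBS, homogenized in ice-cold 50 mmol/L Na2HPO4/KH2PO4 pH 7.5. Membranes pelleted at 23,000g. Membranes incubated 60 min at 25 °C with 25 pmol/L [125I]iodoproxyfan ± competitor, in triplicate. Stopped by ice-cold medium and filtration through PEI-soaked glass fibre filters; gamma counting. Nonspecific binding defined with imetit. Ki by Cheng-Prusoff; mean of at least triplicate experiments.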

Mus musculus = test: Antagonist activity at histamine H3 receptor in po dosed Swiss mouse cerebral cortex assessed as Ntau-methylhistamine level after 90 mins by radioimmunoassay; format: functional; settings: 1.5 h
Method in brief: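 Swiss mice fasted 24 h, then dosed orally. Decapitated 90 min later; cerebral cortex homogenized in 10 vol ice-cold 0.4 M perchloric acid. Nτ-methylhistamine measured by radioimmunoassay. Response related to the maximal rise produced by ciproxifan 3 mg/kg po. At least triplicate experiments; ED50 calculated as mean with SEM.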

Histamine H3 receptor [2] = target: T1, Histamine H3 receptor; test: Displacement of [3H](R)-alpha-methylhistamine from human histamine H3 receptor expressed in rat C6 cells; format: cell-based
Histamine H3 receptor [3] = target: T1, Histamine H3 receptor

T1 sequence (Q9Y5N1 whole entry): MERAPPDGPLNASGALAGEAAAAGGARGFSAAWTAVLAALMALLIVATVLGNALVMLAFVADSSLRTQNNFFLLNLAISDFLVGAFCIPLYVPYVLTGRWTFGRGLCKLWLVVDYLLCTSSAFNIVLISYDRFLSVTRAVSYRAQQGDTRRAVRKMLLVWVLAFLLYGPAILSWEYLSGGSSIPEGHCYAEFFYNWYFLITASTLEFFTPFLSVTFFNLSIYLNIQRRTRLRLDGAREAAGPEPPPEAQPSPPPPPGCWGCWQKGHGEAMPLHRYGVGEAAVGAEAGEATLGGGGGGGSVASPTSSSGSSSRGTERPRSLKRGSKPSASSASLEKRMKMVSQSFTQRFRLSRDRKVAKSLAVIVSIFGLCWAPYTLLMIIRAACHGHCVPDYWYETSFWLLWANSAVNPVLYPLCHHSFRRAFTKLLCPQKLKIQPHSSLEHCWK

Row | Compound | Ki (Histamine H3 receptor [1]; read-out: Ki) [nM] | ED50 (Mus musculus) [mg/kg] | also measured
1 | c1ccc(CCCOCCCN2CCc3ccccc3C2)cc1 | 560 | > 10 | –
2 | Clc1ccc(CCCOCCCN2CCCCC2)cc1 [PITOLISANT] | – | 1.6 | –
3 | c1ccc(COCCCc2c[nH]cn2)cc1 [PROXYFAN] | – | > 10 | Ki (Histamine H3 receptor [1]; read-out: pKi (converted)): 2.51 nM
4 | COc1cccc(OCCCN2CCC(N3CCCCC3)CC2)c1 | > 10000 | > 20 | –
5 | COc1cccc(OCCN2CCC(N3CCCCC3)CC2)c1 | 132 | – | –
6 | c1ccc(CCCOCCCN2CCCCC2)cc1 | – | 3.7 | Ki (Histamine H3 receptor [1]; read-out: pKi (converted)): 3.16 nM; Ki (Histamine H3 receptor [2]): 3.1 nM
7 | c1ccc(CCCOCCCN2CCC3CCCCC3C2)cc1 (centres undefined) | 393 | > 10 | –
8 | c1ccc(CCCOCCCN2CCC(Cc3ccccc3)CC2)cc1 | 326 | > 10 | –
9 | CCCCC1CCN(CCCOCCCc2ccccc2)CC1 | 274 | > 10 | –
10 | CCCC1CCN(CCCOCCCc2ccccc2)CC1 | 249 | > 10 | –
11 | C[C@H]1[C@H]2CC[C@H]3[C@@H]4CC=C5C[C@@H](N(C)C)CC[C@]5(C)[C@H]4CC[C@]23CN1C [CONESSINE] | – | – | Ki (Histamine H3 receptor [1]; read-out: pKi (converted)): 5.01 nM
12 | CC(C)(C)c1ccc(OCCCN2CCC(N3CCCCC3)CC2)cc1 | 100 | > 20 | –
13 | CNC(=O)c1ccc(Oc2ccc3c(c2)CCN(C2CCC2)CC3)nc1 | – | – | pKb (Histamine H3 receptor [3]): 9.3
14 | FC(F)(F)c1cccc(OCCN2CCC(N3CCCCC3)CC2)c1 | 164 | – | –
15 | Clc1cccc(OCCN2CCC(N3CCCCC3)CC2)c1 | 235 | – | –
16 | Clc1ccc(OCCCN2CCC(N3CCCCC3)CC2)cc1 | 165 | > 20 | –
17 | Clc1ccc(OCCN2CCC(N3CCCCC3)CC2)cc1 | 176 | – | –
18 | Cc1ccc(OCCN2CCC(N3CCCCC3)CC2)cc1 | 300 | – | –
